Fibroblast inh: blocks proliferation of human lung fibroblasts | LL 47 human lung fibroblast viability, ATP luminescence; hits give low values | viability, % at 10 µM | 85,000 compounds, 1.1% hits;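 active means viability at or below 50% in the single dose screen; inactive means viability above 50%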;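 further: compound exposure lasted 72 h before the ATP readout; 100% = median luminescence of untreated cell-only wells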
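Assay system: human lung fibroblast line LL 47, low passage. Input: 1,150 fibroblasts seeded per well. Times: overnight cell rest, 72 h compound treatment at 37 °C. Evaluation: % viability of median cell-only signal. Technique: luminescent ATP detection, CellTiter-Glo. Control set: cell-only wells, no compound.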
Phagocyt inh: macrophage phagocytosis inhibition; J774A.1 macrophage IgG-bead phagocytosis, imaging; inhibition, % at 5 µM; 110,000 compounds, 0.07% hits; AID 1029;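 active means inhibition above the mean of the plate negative controls plus 5 SD, cut at about 13% in these data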;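 further: phagocytic index as fraction of beads internalized from green versus red external bead signal; plate controls were DMSO negative control for no effect and cytochalasin-D positive control for full effect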
HUVEC inhibit: inhibitors of human endothelial cell proliferation; viability, % at 10 µM (by protocol); AID 648; 86,000 compounds, 1.1% hits; HUVEC proliferation, CellTiter-Glo luminescence, 72 h; hits give low values;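 active means viability at or below 30%; inactive means viability above 30%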;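 further: 100% = median luminescence of DMSO-only cell control wells on each plate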
HCT116 bCat-KO: beta-catenin-lacking colon tumor cell growth suppression; HCT116 beta-catenin knockout viability, CellTiter-Glo, 60 h; hits give low values; viability, % at 10 µM; 140,000 compounds, 1.5% hits;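 active means viability at or under a set limit, the compound median less 4 SD, cut at about 6% in these data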;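 further: 0% = Hyamine 1622 control at 20 µM and 100% = untreated cell control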
PTEN del growth: growth suppressors of cells with PTEN tumor suppressor deletion; HCT116 PTEN-null viability, CellTiter-Glo, 60 h; hits give low values; viability, % at 10 µM; 140,000 compounds, 1.2% hits; AID 827;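 active means viability at or below a set limit, 4 SD under the median of all tested compounds, cut at about 3.7% in these data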;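 further: PTEN knockout HCT116 line with beta catenin targeted HCT116 as companion control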
H69AR inhibit: blocks growth of human H69AR lung tumor cells; H69AR lung tumor viability, ATP luminescence, 72 h; hits give low values; viability, % at 10 µM; AID 598; 85,000 compounds, 6% hits;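 active means viability at or below 40%; inactive means viability above 40%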;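 further: multidrug resistant small cell line overexpressing MRP-1 efflux transporter; 100% = mean luminescence of untreated control wells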
* hit, by the source's call; / = no result given. Many of the other results were omitted from the sample, so hits are more common in it than they were.

SMILES	Fibroblast inh	Phagocyt inh	HUVEC inhibit	HCT116 bCat-KO	PTEN del growth	H69AR inhibit
FC(F)(F)c1cc(-c2ccco2)nc(NCCc2ccccc2)n1	89	/	88	52	50	24*
Cc1ccsc1C1NC(=O)c2ccccc2N1 (centres undefined)	88	/	63	72	74	23*
COc1ccc2c(c1)c(=O)oc1cc3oc(C)c(C)c3cc12	93	/	95	80	78	82
O=C(CCc1ccccc1)Nc1ccc(Cl)cn1	57	1	53	22	23	30*
O=C(NNC(=O)C1CCN(S(=O)(=O)c2ccc(Cl)cc2)CC1)c1ccccc1	/	0	/	106	92	/
O/N=C(\c1ccc(Cl)cc1)c1cc2ccccc2o1	86	4	43	38	43	1.9*
Cn1c(=N)n(CC(O)c2ccco2)c2ccccc21 (centres undefined)	/	0	99	92	89	102
c1ccc(-c2nnc3sc(-c4ccncc4)nn23)cc1	96	1	92	88	87	80
CCCC(=O)Nc1ccc(N2CCOCC2)cc1	97	/	102	100	103	97
CCCC(=O)NC(c1cccs1)c1cc([N+](=O)[O-])c2cccnc2c1O (centres undefined)	/	/	/	5.5*	4	/
O=C(Nc1nnc(-c2ccc(Cl)cc2)o1)c1nc2ccccc2s1	95	0	38	78	70	17*
CCOc1cc(C(=O)Nc2ccc(NC(C)=O)cc2)ccc1OCC(=O)N1CCCCC1	/	-2	/	95	94	/
Cc1cc2c(cc1C)CSC(c1ccccc1O)SC2	71	-3	34	99	76	58
Cc1cc(C)nc(-n2nc(C)cc2NC(=O)CN2CCc3ccccc3C2)n1	83	0	82	5.1*	2.7*	6.4*
COCCCNC(=O)c1c(N)n(-c2ccc3c(c2)OCO3)c2nc3ccccc3nc12	75	2	70	72	37	28*
CCCOc1ccc(-c2nnn(CC(=O)c3c[nH]c4ccccc34)n2)cc1	/	-1	/	81	80	/
CC(=O)N(C(C)=O)c1ncc2c([nH]c3ccccc32)c1C#N	72	/	63	69	76	37*
N#CC1=C(SCC(=O)NC2CC2)NC(=O)C(C#N)C12CCCCC2 (centres undefined)	95	0	84	95	101	100
COC(=O)CNC(=O)CSc1nc(N)cc(=O)[nH]1	/	-1	/	87	86	/
COC(=O)CNc1nc(-c2cccnc2)nc2ccccc12	97	1	88	96	104	81
COc1ccc2nc(Nc3sc4c(c3C(N)=O)CCCC4)sc2c1	/	5	/	91	86	/
Cc1cccc(-c2c3c(=O)n(C)c(=O)n(C)c3cn2C2CCCCC2)c1	79	1	103	63	61	23*
Cc1ccc(-n2c(C)cc(C(=O)CSc3n[nH]c(N)n3)c2C)cc1	88	/	89	48	60	32*
CC1CCCCN1S(=O)(=O)c1ccc(C(=O)Nc2sccc2C(N)=O)cc1 (centres undefined)	94	1	79	55	80	75
CN(CCOC(=O)c1cccc(F)c1)Cc1ccccc1	/	-6	/	96	105	/
SMILES	Fibroblast inh	Phagocyt inh	HUVEC inhibit	HCT116 bCat-KO	PTEN del growth	H69AR inhibit
O=C(CCCCn1c(=O)c2ccccc2n(CC(=O)Nc2ccc(F)cc2)c1=O)NCc1ccco1	94	-1	85	80	95	89
O=C(Nc1cccnc1)c1ccc(Br)s1	35*	9	82	88	92	7.5*
Cc1cc(C)n(S(=O)(=O)/C=C/c2ccccc2)n1	26*	1	76	94	89	1.1*
CN(C)C(=O)C(CCN1CCC(O)(c2ccc(Cl)cc2)CC1)(c1ccccc1)c1ccccc1	/	/	/	16	15	/
COc1ccc(-c2csc3ncnc(NCCN4CCOCC4)c23)cc1	64	0	47	57	39	21*
CC(=O)c1nn(-c2cccc(Br)c2)cc1C(=O)c1ccc2ccccc2c1	/	-1	/	3.7*	4	/
